# Results: ChEMBL document CHEMBL3808334, “Synthesis and in vitro evaluation of novel triazine analogues as anticancer agents and their interaction studies with bovine serum albumin” (Eur J Med Chem, 2016)
# Tests used:
# Assay type in all cases: functional
# K562 = test: Growth inhibition of human K562 cells assessed as cell growth at 10^-4 M incubated for 48 hrs by sulforhodamine B assay; conditions: K562, 48 h, read-out: Activity
# [1] = Growth inhibition of human SW620 cells assessed as cell growth at 10^-7 M incubated for 48 hrs by sulforhodamine B assay; conditions: SW-620, 48 h, read-out: Activity
# [2] = Growth inhibition of human Caki1 cells assessed as cell growth at 10^-5 M incubated for 48 hrs by sulforhodamine B assay; conditions: CAKI-1, 48 h, read-out: Activity
# Summary of the method: (§1)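 Cells seeded at 5,000–40,000/well according to doubling time and preincubated 24 h at 37 °C, 5% CO2. Time-zero plates were TCA-fixed. DMSO concentrate was diluted in medium with 50 µg/ml gentamicin to give five concentrations (10-fold or ½ log steps), then exposed 48 h. Cells were TCA-fixed, stained with 0.4% SRB and read at 515 nm. Percent growth was taken against time-zero and control; GI50, TGI and LC50 derived.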
# SK-MEL-28 = test: Growth inhibition of human SK-MEL-28 cells assessed as cell growth at 10^-7 M incubated for 48 hrs by sulforhodamine B assay; conditions: SK-MEL-28, 48 h, read-out: Activity
# NCI-H522 [3] = test: Growth inhibition of human NCI-H522 cells assessed as cell growth at 10^-4 M incubated for 48 hrs by sulforhodamine B assay; conditions: NCI-H522, 48 h, read-out: Activity
# [4] = Growth inhibition of human TK10 cells assessed as cell growth at 10^-4 M incubated for 48 hrs by sulforhodamine B assay; conditions: TK-10, 48 h, read-out: Activity
# [5] = Growth inhibition of human SF539 cells assessed as cell growth at 10 uM incubated for 48 hrs by sulforhodamine B assay; conditions: SF-539, 48 h, read-out: Activity
# [6] = Growth inhibition of human SF539 cells assessed as cell growth at 10^-7 M incubated for 48 hrs by sulforhodamine B assay; conditions: SF-539, 48 h, read-out: Activity
# [7] = Growth inhibition of human COLO205 cells assessed as cell growth at 10^-8 M incubated for 48 hrs by sulforhodamine B assay; conditions: COLO 205, 48 h, read-out: Activity; summary of the method: as §1
# [8] = Growth inhibition of human HCT15 cells assessed as cell growth at 10 uM incubated for 48 hrs by sulforhodamine B assay; conditions: HCT-15, 48 h, read-out: Activity
# Summary of the method: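 Primary screen at one dose (10 µM) across 60 human cancer cell lines. Readout was growth percent relative to untreated control and time-zero.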
# MDA-MB-468 = test: Growth inhibition of human MDA-MB-468 cells assessed as cell growth at 10^-8 M incubated for 48 hrs by sulforhodamine B assay; conditions: MDA-MB-468, 48 h, read-out: Activity
# CCRF-CEM = test: Growth inhibition of human CCRF-CEM cells assessed as cell growth at 10 uM incubated for 48 hrs by sulforhodamine B assay; conditions: read-out: Activity
# Summary of the method: (§2)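 One-dose screen at 10 µM final. Cells are plated at 5,000–40,000 per well according to doubling time and preincubated 24 h at 37 °C, 5% CO₂. Compound (DMSO stock diluted in medium with 50 µg/ml gentamicin) is then added for 48 h. Growth percent is read by sulforhodamine B staining, absorbance at 515 nm.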
# [9] = Growth inhibition of human melanoma cells incubated for 48 hrs by sulforhodamine B assay; conditions: Melanoma cell; for CC50: read-out: LC50 (the source's name)
# NCI-H322M [10] = test: Growth inhibition of human NCI-H322M cells assessed as cell growth at 10^-6 M incubated for 48 hrs by sulforhodamine B assay; conditions: read-out: Activity
# MCF7 = test: Growth inhibition of human MCF7 cells assessed as cell growth at 10 uM incubated for 48 hrs by sulforhodamine B assay; conditions: MCF7, 48 h, read-out: Activity
# NCI-H522 [11] = test: Growth inhibition of human NCI-H522 cells assessed as cell growth at 10^-8 M incubated for 48 hrs by sulforhodamine B assay; conditions: NCI-H522, 48 h, read-out: Activity
# NCI-H226 = test: Growth inhibition of human NCI-H226 cells assessed as cell growth at 10^-6 M incubated for 48 hrs by sulforhodamine B assay; conditions: NCI-H226, 48 h, read-out: Activity
# M14 = test: Growth inhibition of human M14 cells assessed as cell growth at 10^-4 M incubated for 48 hrs by sulforhodamine B assay; conditions: M14, 48 h, read-out: Activity
# [12] = Growth inhibition of human TK10 cells incubated for 48 hrs by sulforhodamine B assay; conditions: TK-10, 48 h
# Summary of the method: (§3)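 Cells were plated at 5,000–40,000 per well according to doubling time and preincubated 24 h at 37 °C in 5% CO2; time-zero plates were then TCA-fixed. Five concentrations (10-fold or ½-log dilutions, DMSO stock) were incubated 48 h. Cells were TCA-fixed, stained with 0.4% SRB and read at 515 nm. GI50 was taken where [(Ti−Tz)/(C−Tz)]×100 = 50.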
# NCI-H322M [13] = test: Growth inhibition of human NCI-H322M cells assessed as cell growth at 10^-7 M incubated for 48 hrs by sulforhodamine B assay; conditions: read-out: Activity
# NCI-H522 [14] = test: Growth inhibition of human NCI-H522 cells assessed as cell growth at 10^-5 M incubated for 48 hrs by sulforhodamine B assay; conditions: NCI-H522, 48 h, read-out: Activity
# T47D = test: Growth inhibition of human T47D cells assessed as cell growth at 10^-6 M incubated for 48 hrs by sulforhodamine B assay; conditions: read-out: Activity
# [15] = Growth inhibition of human SF295 cells incubated for 48 hrs by sulforhodamine B assay; conditions: SF-295, 48 h; summary of the method: as §3
# [16] = Growth inhibition of human OVCAR5 cells assessed as cell growth at 10^-8 M incubated for 48 hrs by sulforhodamine B assay; conditions: OVCAR-5, 48 h, read-out: Activity
# [17] = Growth inhibition of human RXF393 cells assessed as cell growth at 10 uM incubated for 48 hrs by sulforhodamine B assay; conditions: RXF 393, 48 h, read-out: Activity
# [18] = Growth inhibition of human BT549 cells assessed as cell growth at 10 uM incubated for 48 hrs by sulforhodamine B assay; conditions: BT-549, 48 h, read-out: Activity; summary of the method: as §2
# NCI-H460 = test: Growth inhibition of human NCI-H460 cells assessed as cell growth at 10^-4 M incubated for 48 hrs by sulforhodamine B assay; conditions: NCI-H460, 48 h, read-out: Activity
# NCI-H322M [19] = test: Growth inhibition of human NCI-H322M cells incubated for 48 hrs by sulforhodamine B assay; summary of the method: as §3
# [20] = read-out: LC50 (the source's name)
# [21] = read-out: pLC50 (the source's name) (converted)
structure (smiles),measurement,setting,value
Clc1ccc(-c2nc(Nc3ccc(-c4nc5ccccc5[nH]4)cc3)nc(N3CCOCC3)n2)cc1,growth at 100 µM,K562,-29%
same,growth at 0.1 µM,[1],95%
same,growth at 10 µM,[2],-99%
same,growth at 0.1 µM,SK-MEL-28,102%
same,growth at 100 µM,NCI-H522 [3],-41%
same,growth at 100 µM,[4],-67%
same,growth at 10 µM,[5],-92.7%
same,growth at 0.1 µM,[6],98%
same,growth at 0.01 µM,[7],95%
same,growth at 10 µM,[8],-92.6%
same,growth at 0.01 µM,MDA-MB-468,99%
same,growth at 10 µM,CCRF-CEM,-91.5%
same,GI50,[9],1.07 µM
same,TGI,[9],2.48 µM
same,CC50,[9],5.79 µM
same,growth at 1 µM,NCI-H322M [10],2%
same,growth at 10 µM,MCF7,-73.8%
same,growth at 0.01 µM,NCI-H522 [11],100%
same,growth at 1 µM,NCI-H226,100%
same,growth at 100 µM,M14,-35%
same,GI50,[12]; read-out: GI50,1.96 µM
same,CC50,[12]; [20],5.97 µM
same,TGI,[12]; read-out: TGI,3.42 µM
same,GI50,[12]; read-out: pGI50 (converted),1.95 µM
same,CC50,[12]; [21],6.03 µM
same,TGI,[12]; read-out: pTGI (converted),3.39 µM
same,growth at 0.1 µM,NCI-H322M [13],94%
same,growth at 10 µM,NCI-H522 [14],-76%
same,growth at 1 µM,T47D,19%
same,GI50,[15]; read-out: GI50,1.47 µM
same,TGI,[15]; read-out: TGI,2.99 µM
same,GI50,[15]; read-out: pGI50 (converted),1.48 µM
same,TGI,[15]; read-out: pTGI (converted),3.02 µM
same,growth at 0.01 µM,[16],97%
same,growth at 10 µM,[17],-91.1%
same,growth at 10 µM,[18],-73.6%
same,growth at 100 µM,NCI-H460,-33%
same,GI50,NCI-H322M [19]; read-out: GI50,0.303 µM
same,TGI,NCI-H322M [19]; read-out: TGI,1.07 µM
same,GI50,NCI-H322M [19]; read-out: pGI50 (converted),0.302 µM
same,TGI,NCI-H322M [19]; read-out: pTGI (converted),1.07 µM
c1ccc2[nH]c(-c3ccc(Nc4nc(N5CCCCC5)nc(N5CCOCC5)n4)cc3)nc2c1,growth at 100 µM,K562,1%
same,growth at 0.1 µM,[1],92%
same,growth at 10 µM,[2],-55%
same,growth at 0.1 µM,SK-MEL-28,100%
same,growth at 100 µM,NCI-H522 [3],-29%
same,growth at 100 µM,[4],-32%
same,growth at 10 µM,[5],7.95%
same,growth at 0.1 µM,[6],96%
same,growth at 0.01 µM,[7],99%
same,growth at 10 µM,[8],-33.9%
same,growth at 0.01 µM,MDA-MB-468,104%
same,growth at 10 µM,CCRF-CEM,8.74%
same,GI50,[9],1.95 µM
same,TGI,[9],4.18 µM
same,CC50,[9],11.8 µM
same,growth at 1 µM,NCI-H322M [10],93%
same,growth at 10 µM,MCF7,3.49%
same,growth at 0.01 µM,NCI-H522 [11],89%
same,growth at 1 µM,NCI-H226,89%
same,growth at 100 µM,M14,-70%
same,GI50,[12]; read-out: GI50,3.21 µM
same,CC50,[12]; [20],> 100 µM
same,TGI,[12]; read-out: TGI,9.26 µM
same,GI50,[12]; read-out: pGI50 (converted),3.24 µM
same,CC50,[12]; [21],> 100 µM
same,TGI,[12]; read-out: pTGI (converted),9.33 µM
same,growth at 0.1 µM,NCI-H322M [13],97%
same,growth at 10 µM,NCI-H522 [14],-24%
same,growth at 1 µM,T47D,90%
same,GI50,[15]; read-out: GI50,1.85 µM
same,CC50,[15]; [20],34.6 µM
same,TGI,[15]; read-out: TGI,4.6 µM
same,GI50,[15]; read-out: pGI50 (converted),1.86 µM
same,CC50,[15]; [21],34.7 µM
same,TGI,[15]; read-out: pTGI (converted),4.57 µM
same,growth at 0.01 µM,[16],101%
same,growth at 10 µM,[17],-56.1%
same,growth at 10 µM,[18],23.1%
same,growth at 100 µM,NCI-H460,-45%
same,GI50,NCI-H322M [19]; read-out: GI50,4.72 µM
same,CC50,NCI-H322M [19]; [20],> 100 µM
same,TGI,NCI-H322M [19]; read-out: TGI,> 100 µM
same,GI50,NCI-H322M [19]; read-out: pGI50 (converted),4.68 µM
same,CC50,NCI-H322M [19]; [21],> 100 µM
same,TGI,NCI-H322M [19]; read-out: pTGI (converted),> 100 µM
